Test results: article PMC11210309 (Science Advances, 2021)

How the values were obtained:
Notch signaling = test: Western blot of cleaved NOTCH1 and HES1 during hIEC differentiation; format: cell-based, human; details: single treatment with VPA, 1 mM (Fig. 1F)
β-catenin = test: Western blot of β-catenin during hIEC differentiation; format: cell-based, human; details: differentiation of hIEC progenitors, 2 μM Wnt-C59 (Fig. 1F)
In short: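 hIEC progenitors are kept on 1% Matrigel in DMEM/F12 with EGF, R-spondin1 and insulin. They are seeded at 1.34 × 10^5 cells/cm2 on 1% Matrigel-coated Transwell inserts with 10 μM Y-27632 until near confluence. They are then switched to DMEM/F12 with EGF (100 ng/ml), 2 μM Wnt-C59, 1 mM VPA, 2% FBS, 2% B27, 1% N2, 2 mM l-glutamine, 1% NEAA and 15 mM Hepes.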

[1] = Apical-to-basolateral permeability; details: human, Caco-2
[2] = Apical-to-basolateral permeability; details: human
hIECs = test: qPCR of intestinal marker genes in compound-treated hIECs; format: cell-based, human; details: compound-treated hIECs in 2D culture (Fig. 1C)

Row | Papp A→B at 2 h [1] [×10⁻⁶ cm/s] | Papp A→B at 2 h [2] [×10⁻⁶ cm/s] | Molecule | further results
1 | 36.4 ± 1.13 | 12.5 ± 2.65 | O=C(O)Cc1ccccc1Nc1c(Cl)cccc1Cl [diclofenac] | –
2 | 35.5 ± 1 | 13.8 ± 0.74 | COCCc1ccc(OCC(O)CNC(C)C)cc1 (centres unmarked) [metoprolol] | –
3 | 29.1 ± 0.97 | 13.1 ± 1.25 | CC(C)NCC(O)COc1cccc2ccccc12 (centres unmarked) [propranolol] | –
4 | 1.16 ± 0.09 | 11.6 ± 0.92 | CNC(=C[N+](=O)[O-])NCCSCc1ccc(CN(C)C)o1 [ranitidine] | –

The next lines start with the molecule.

Row | Molecule | Papp A→B at 2 h [1] [×10⁻⁶ cm/s] | Papp A→B at 2 h [2] [×10⁻⁶ cm/s] | further results
5 | CCCC(CCC)C(=O)O [VPA, valproic acid] | – | – | Notch signaling (cleaved NOTCH1 and HES1) (Notch signaling): notable enhancement
6 | Cc1cc(-c2ccc(CC(=O)Nc3ccc(-c4cccnc4)cc3)cc2)ccn1 [WNT C-59] | – | – | Expression of β-catenin (β-catenin): specifically inhibited
7 | CC[C@H]1OC(=O)[C@H](C)[C@@H](O[C@H]2C[C@@](C)(OC)[C@@H](O)[C@H](C)O2)[C@H](C)[C@@H](O[C@@H]2O[C@H](C)C[C@H](N(C)C)[C@H]2O)[C@](C)(O)C[C@@H](C)C(=O)[C@H](C)[C@@H](O)[C@]1(C)O [erythromycin] | < 0.3 | 4.95 ± 0.14 | –
8 | Insulin: acts in the intestinal epithelium via the insulin receptor; component of hIEC medium 1 | – | – | Differentiation into absorptive cells (VIL1 and ANPEP expression) (hIECs): specifically increased
9 | R-spondin 1: an agonist of Wnt signaling (protein, UniProt Q2MKA7 21-263, looked up) R-spondin-1: SRGIKGKRQRRISAEGSQACAKGCELCSEVNGCLKCSPKLFILLERNDIRQVGVCLPSCPPGYFDARNPDMNKCIKCKIEHCEACFSHNFCTKCKEGLYLHKGRCYPACPEGSSAANGTMECSSPAQCEMSEWSPWGPCSKKQQLCGFRRGSEERTRRVLHAPVGDHAACSDTKETRRCTVRRVPCPEGQKRRKGGQGRRENANRNLARKESKEAGAGSRRRKGQQQQQQQGTVGPLTSAGPA | – | – | Expression of markers of major intestinal cell types (ISCs, enterocytes, secretory lineage cells) (hIECs): induced
